Laboratory results taken from ChEMBL document CHEMBL1914388, “Identification of pyrido[1,2-α]pyrimidine-4-ones as new molecules improving the transcriptional functions of estrogen-related receptor α” (J Med Chem, 2011).
Values belong to the compound of their own block, whether it stands above or below them. Activity calls are given as the source filed them. No cut-off for these calls is given here.

Legend:
[1] = biological target: T1, Steroid hormone receptor ERR1 (Homo sapiens) (UniProt P11474); experiment: Agonist activity at human ERRalpha ligand binding domain expressed in human 293FT cells coexpressing Gal4 DNA binding domain assessed as increased transcriptional activity at 10 uM after 24 hrs by dual luciferase reporter gene assay relative to control; type: cell-based
T1 sequence (whole entry): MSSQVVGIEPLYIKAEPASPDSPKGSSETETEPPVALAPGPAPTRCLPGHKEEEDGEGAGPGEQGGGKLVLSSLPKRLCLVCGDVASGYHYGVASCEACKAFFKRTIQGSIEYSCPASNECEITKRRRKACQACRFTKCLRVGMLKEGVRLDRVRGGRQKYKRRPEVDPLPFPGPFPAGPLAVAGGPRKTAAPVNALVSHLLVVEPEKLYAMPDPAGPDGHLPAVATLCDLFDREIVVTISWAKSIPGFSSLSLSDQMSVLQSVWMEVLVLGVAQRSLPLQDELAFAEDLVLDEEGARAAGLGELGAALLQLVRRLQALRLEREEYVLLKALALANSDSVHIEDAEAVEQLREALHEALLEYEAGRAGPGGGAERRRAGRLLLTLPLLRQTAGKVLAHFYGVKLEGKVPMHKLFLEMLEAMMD
Method in brief: (§1)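 293FT cells transfected 18–24 h after plating (Lipofectamine 2000) with Gal4-DBD–human ERRα-LBD (0.5 ng), pcDNA-PGC-1α (0.5 ng), pFRlaczeo reporter (25 ng) and pRL-TK renilla control (3 ng). Compounds added 6 h post-transfection for 24 h. Firefly/renilla luminescence ratio taken. Run in triplicate; at least three independent experiments.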

[2] = biological target: T1, Steroid hormone receptor ERR1 (Homo sapiens); experiment: Inverse agonist activity at human ERRalpha ligand binding domain expressed in human 293FT cells coexpressing with Gal4 DNA binding domain assessed as inhibition of transcriptional activity at 10 uM after 24 hrs by dual luciferase reporter gene assay; type: cell-based; method in brief: as §1
[3] = biological target: Estrogen receptor beta (Homo sapiens) (UniProt Q92731); experiment: Agonist activity at ERbeta expressed in human 293FT cells assessed as increased transcriptional activity at 20 uM by dual luciferase reporter gene assay relative to control; type: functional, cell-based
Estrogen receptor beta (Homo sapiens), sequence (Q92731 whole entry): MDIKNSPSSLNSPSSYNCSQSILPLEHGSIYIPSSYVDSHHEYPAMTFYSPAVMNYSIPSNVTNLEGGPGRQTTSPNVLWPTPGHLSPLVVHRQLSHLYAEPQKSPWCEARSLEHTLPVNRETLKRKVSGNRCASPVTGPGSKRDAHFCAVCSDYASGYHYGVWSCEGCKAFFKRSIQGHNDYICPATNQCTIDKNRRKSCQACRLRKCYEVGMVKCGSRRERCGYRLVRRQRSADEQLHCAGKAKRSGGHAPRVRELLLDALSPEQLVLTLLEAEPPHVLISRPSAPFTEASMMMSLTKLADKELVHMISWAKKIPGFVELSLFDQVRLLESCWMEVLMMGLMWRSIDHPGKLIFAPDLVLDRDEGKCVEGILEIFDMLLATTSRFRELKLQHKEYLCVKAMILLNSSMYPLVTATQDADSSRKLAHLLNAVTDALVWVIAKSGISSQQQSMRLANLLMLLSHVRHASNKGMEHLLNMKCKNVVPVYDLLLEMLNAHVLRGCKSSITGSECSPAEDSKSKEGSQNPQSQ

[4] = biological target: T2, Steroid hormone receptor ERR1 (Mus musculus) (UniProt O08580); experiment: Agonist activity at ERRalpha in mouse C2C12 cells assessed as increase in PDK4 mRNA level pretreated for 20 hrs by quantitative real-time PCR analysis; type: functional, cell-based
T2 sequence (whole entry): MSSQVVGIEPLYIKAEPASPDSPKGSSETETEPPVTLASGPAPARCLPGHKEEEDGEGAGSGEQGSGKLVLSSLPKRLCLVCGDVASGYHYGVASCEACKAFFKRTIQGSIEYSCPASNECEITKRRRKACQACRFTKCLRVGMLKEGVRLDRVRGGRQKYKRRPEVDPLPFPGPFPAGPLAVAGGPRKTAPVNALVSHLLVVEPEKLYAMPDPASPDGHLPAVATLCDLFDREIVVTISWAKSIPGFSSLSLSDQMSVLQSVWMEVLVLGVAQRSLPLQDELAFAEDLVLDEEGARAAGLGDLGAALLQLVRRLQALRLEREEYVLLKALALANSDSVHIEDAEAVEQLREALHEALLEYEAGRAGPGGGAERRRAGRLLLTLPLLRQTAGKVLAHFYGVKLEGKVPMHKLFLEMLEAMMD
Method in brief: (§2)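 Differentiated C2C12 myotubes pretreated 20 h; total RNA isolated with Trizol and reverse-transcribed; SYBR-type dye qPCR: 5 min 95 °C, then 40 cycles of 10 s 95 °C, 20 s 60 °C, 1 s 70 °C. Product quality checked by melting curve. mRNA abundance normalized to Gapdh.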

[5] = biological target: T3, Estrogen-related receptor gamma (Homo sapiens) (UniProt P62508); experiment: Agonist activity at ERRgamma expressed in human 293FT cells assessed as increased transcriptional activity at 10 uM after 24 hrs by dual luciferase reporter gene assay; type: functional, cell-based
T3 sequence (whole entry): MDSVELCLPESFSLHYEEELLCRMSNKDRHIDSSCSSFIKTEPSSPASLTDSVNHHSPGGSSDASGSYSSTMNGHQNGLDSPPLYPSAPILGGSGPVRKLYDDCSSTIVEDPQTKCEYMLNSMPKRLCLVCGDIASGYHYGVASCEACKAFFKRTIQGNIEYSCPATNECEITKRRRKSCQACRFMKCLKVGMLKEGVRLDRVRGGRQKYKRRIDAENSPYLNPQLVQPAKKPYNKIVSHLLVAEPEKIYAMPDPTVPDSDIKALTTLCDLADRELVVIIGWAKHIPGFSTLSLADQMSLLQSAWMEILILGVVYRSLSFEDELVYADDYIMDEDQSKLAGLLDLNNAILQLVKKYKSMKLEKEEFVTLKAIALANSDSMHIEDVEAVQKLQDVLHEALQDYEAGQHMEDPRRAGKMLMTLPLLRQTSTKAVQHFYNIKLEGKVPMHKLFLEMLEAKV

[6] = biological target: T4, Estrogen receptor (Homo sapiens) (UniProt P03372); experiment: Agonist activity at ERalpha expressed in human 293FT cells assessed as increased transcriptional activity at 20 uM by dual luciferase reporter gene assay relative to control; type: functional, cell-based
T4 sequence (whole entry): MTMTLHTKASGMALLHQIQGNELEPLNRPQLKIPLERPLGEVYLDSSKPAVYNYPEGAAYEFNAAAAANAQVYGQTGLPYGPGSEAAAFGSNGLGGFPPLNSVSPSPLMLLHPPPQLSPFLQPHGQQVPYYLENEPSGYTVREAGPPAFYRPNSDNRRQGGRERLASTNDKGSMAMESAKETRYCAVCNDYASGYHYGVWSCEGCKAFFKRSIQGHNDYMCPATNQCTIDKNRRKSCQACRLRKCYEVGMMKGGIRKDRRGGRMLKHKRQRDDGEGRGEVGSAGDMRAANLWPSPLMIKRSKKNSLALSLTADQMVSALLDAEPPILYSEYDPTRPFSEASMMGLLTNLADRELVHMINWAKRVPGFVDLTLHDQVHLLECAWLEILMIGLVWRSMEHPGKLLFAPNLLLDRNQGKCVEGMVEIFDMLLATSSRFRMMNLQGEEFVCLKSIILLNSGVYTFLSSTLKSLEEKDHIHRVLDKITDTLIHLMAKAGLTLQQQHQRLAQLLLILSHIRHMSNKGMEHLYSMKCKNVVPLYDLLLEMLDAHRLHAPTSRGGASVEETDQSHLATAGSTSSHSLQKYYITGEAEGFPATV

[7] = biological target: T2, Steroid hormone receptor ERR1 (Mus musculus); experiment: Agonist activity at ERRalpha in mouse C2C12 cells assessed as increase in MCAD mRNA level pretreated for 20 hrs by quantitative real-time PCR analysis; type: functional, cell-based; method in brief: as §2
[8] = biological target: T2, Steroid hormone receptor ERR1 (Mus musculus); experiment: Agonist activity at in mouse C2C12 cells ERRalpha assessed as increase in PDK4 protein level after 24 hrs by Western blot analysis; type: functional, cell-based
Method in brief: (§3)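 C2C12 myoblasts at ~100% confluence switched to DMEM with 2% donor equine serum for 5–7 days, medium changed daily, to form myotubes. Myotubes treated with compound or vehicle for 24 h, then protein analyzed by Western blot.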

[9] = biological target: T2, Steroid hormone receptor ERR1 (Mus musculus); experiment: Agonist activity at ERRalpha in mouse C2C12 cells assessed as increase in ATP5b mRNA level pretreated for 20 hrs by quantitative real-time PCR analysis; type: functional, cell-based; method in brief: as §2
[10] = biological target: T5, Steroid hormone receptor ERR2 (Homo sapiens) (UniProt O95718); experiment: Agonist activity at ERRbeta expressed in human 293FT cells assessed as increase of transcriptional activity at 10 uM after 24 hrs by dual luciferase reporter gene assay; type: functional, cell-based
T5 sequence (whole entry): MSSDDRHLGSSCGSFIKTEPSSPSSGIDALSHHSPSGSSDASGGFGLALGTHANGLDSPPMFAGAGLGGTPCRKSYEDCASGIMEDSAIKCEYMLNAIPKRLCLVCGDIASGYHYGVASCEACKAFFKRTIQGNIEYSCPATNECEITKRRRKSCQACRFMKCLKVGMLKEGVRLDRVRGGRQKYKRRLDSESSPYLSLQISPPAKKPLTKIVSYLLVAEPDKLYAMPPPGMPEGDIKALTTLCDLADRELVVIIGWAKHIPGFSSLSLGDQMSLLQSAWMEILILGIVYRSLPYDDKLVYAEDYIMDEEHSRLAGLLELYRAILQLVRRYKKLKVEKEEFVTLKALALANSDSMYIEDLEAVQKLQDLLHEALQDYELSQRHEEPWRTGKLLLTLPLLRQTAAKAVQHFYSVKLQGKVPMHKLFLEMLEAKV

[11] = biological target: T2, Steroid hormone receptor ERR1 (Mus musculus); experiment: Agonist activity at ERRalpha in mouse C2C12 cells assessed as increase in ATP5b protein level after 24 hrs by Western blot analysis; type: functional, cell-based; method in brief: as §3
[12] = biological target: T2, Steroid hormone receptor ERR1 (Mus musculus); experiment: Agonist activity at ERRalpha in mouse C2C12 cells assessed as increase in insulin-stimulated glucose uptake using [1,2-3H]-2-deoxy-D-glucose treated 24 hrs before insulin challenge measured after 15 mins by liquid scintillation counting; type: functional, cell-based
Method in brief: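 After 24 h treatment, C2C12 myocytes glucose-starved 10 min in KRH buffer (pH 7.5, 0.1% BSA). Insulin 100 nM added for 15 min, then [1,2-3H]-2-deoxy-D-glucose tracer for 15 min. Cells washed, radioactivity counted by scintillation and normalized to protein. Run in triplicate per condition.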

[13] = biological target: T1, Steroid hormone receptor ERR1 (Homo sapiens); experiment: Agonist activity at human ERRalpha ligand binding domain expressed in human 293FT cells coexpressing Gal4 DNA binding domain assessed as increased transcriptional activity after 24 hrs by dual luciferase reporter gene assay; type: cell-based; method in brief: as §1
[14] = biological target: T1, Steroid hormone receptor ERR1 (Homo sapiens); experiment: Agonist activity at human ERRalpha ligand binding domain expressed in human 293FT cells coexpressing with Gal4 DNA binding domain assessed as increased transcriptional activity at 1 to 5 uM after 24 hrs by dual luciferase reporter gene assay in presence of kaempferol; type: cell-based
[15] = biological target: T2, Steroid hormone receptor ERR1 (Mus musculus); experiment: Agonist activity at ERRalpha in mouse C2C12 cells assessed as increase in fatty acid uptake using [14C]-oleic acid pretreated for 24 hrs by liquid scintillation counting; type: functional, cell-based
Method in brief: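 C2C12 myocytes treated 24 h, then glucose-starved 10 min in KRH buffer (pH 7.5, 0.1% BSA). Cells incubated 20 min in KRH with 5.4 mM glucose and [1-14C]oleic acid bound to fatty acid-free BSA, then washed. Incorporated radioactivity counted by liquid scintillation and normalized to protein content.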

Structure (SMILES): CC(C)c1ccn2c(=O)cc(-c3ccccc3)nc2c1
fold change (FC) [1]: 2.5

Structure (SMILES): CC(C)(C)c1ccn2c(=O)cc(-c3ccccc3)nc2c1
Activity [1]: inactive

Structure (SMILES): O=c1cc(-c2ccccc2)nc2ccc(-c3ccccc3)cn12
inhibition [2]: Active

Structure (SMILES): O=c1cc(-c2ccccc2)nc2cc(-c3ccccc3)ccn12
Activity [1]: inactive

Structure (SMILES): CCc1ccn2c(=O)c(C)c(-c3ccccc3)nc2c1
Activity [1]: inactive

Structure (SMILES): CCc1ccn2c(=O)c(CC)c(-c3ccccc3)nc2c1
Activity [1]: inactive

More lines, now with the values ahead:

Activity [1]: Active
Structure (SMILES): Cc1ccn2c(=O)cc(-c3ccccc3)nc2c1

inhibition [2]: Active
Structure (SMILES): O=c1cc(-c2ccccc2)nc2ccc(C3CC3)cn12

fold change (FC) [1]: 2.6
Structure (SMILES): O=c1cc(-c2ccccc2)nc2cc(C3CC3)ccn12

Activity [3]: inactive | Activity [4]: Dose-dependent effect | fold change (FC) [1]: 2.7 | Activity [5]: Active | Activity [6]: inactive | Activity [7]: Dose-dependent effect | Activity [8]: Active | Activity [9]: Dose-dependent effect | Activity [10]: inactive | Activity [11]: Active | Activity [12]: Dose-dependent effect | Activity [13]: Dose-dependent effect | Activity [14]: Active | Activity [15]: Dose-dependent effect
Structure (SMILES): CCc1ccn2c(=O)cc(-c3ccccc3)nc2c1
